EBI2 block: antagonists of human EBI2 receptor | P32249 | actives 0.81% (n = 360,000) | AID 651636 | inhibition, % at 5 µM | EBI2 beta-arrestin recruitment, luminescence, 7a,25-OHC stimulated; in the data active means inhibition above about 38%;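 further: enzyme fragment complementation signal reports receptor beta-arrestin coupling in cells; 0% = agonist plus DMSO wells and 100% = wells without agonist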
CCR6 antag: antagonists of human CCR6 receptor. inhibition, % at 20 µM. CHO-K1 CCR6 PathHunter beta-arrestin, luminescence, CCL20-stimulated. actives 0.49% (n = 340,000). AID 493098;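 active means compounds whose inhibition of the agonist-driven luminescence signal at 20 µM reaches about 50%, limit read from the data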;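 further: cells stimulated with CCL20 at 14 nM final; plate controls were DMSO with CCL20 for no effect and DMSO without agonist for full effect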
APJ antag: APJ receptor antagonism. P35414. AID 2521. inhibition, % at 20 µM. CHO-K1 APJ beta-arrestin complementation, luminescence. actives 0.32% (n = 330,000);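 active means inhibition above about 40% at 20 µM, limit read from the data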;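 further: cells challenged with 10 nM apelin-13 agonist together with compound; plate controls were apelin-13 plus DMSO wells for no effect and DMSO wells lacking apelin-13 for full effect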
Target sequence (P35414 whole entry, looked up): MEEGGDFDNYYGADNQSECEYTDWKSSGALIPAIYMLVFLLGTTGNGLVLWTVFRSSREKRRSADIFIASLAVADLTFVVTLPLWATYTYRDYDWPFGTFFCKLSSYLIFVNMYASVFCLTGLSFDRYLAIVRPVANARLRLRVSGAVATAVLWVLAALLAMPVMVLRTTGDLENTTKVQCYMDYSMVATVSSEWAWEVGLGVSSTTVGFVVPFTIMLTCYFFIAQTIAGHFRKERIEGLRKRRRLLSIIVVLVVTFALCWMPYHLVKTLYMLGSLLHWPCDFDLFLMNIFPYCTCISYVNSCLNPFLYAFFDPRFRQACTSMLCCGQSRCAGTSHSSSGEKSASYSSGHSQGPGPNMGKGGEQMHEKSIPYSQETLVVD
APJ ag: APJ receptor agonism | activation, % at 20 µM | CHO-K1 APJ PathHunter beta-arrestin, luminescence; 0% DMSO wells, 100% apelin | actives 0.11% (n = 330,000) | P35414 | AID 2520;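 active means activation more than six SD over the plate average, tested at 20 µM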;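 further: 0% = DMSO alone and 100% = apelin-13 at 10 nM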
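assay system = CHO-K1 APJ beta-arrestin complementation cell line | input = cell density 1000 per well | dosing = compound 20 µM once, DMSO 1% | timing = compound 90 min 25 °C, reagent 1 h | measured by = luminescence from split beta-galactosidase complementation, Galacton Star/Emerald II substrate | read-out basis = APJ agonist activity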
CXCR6 inh: blocks human CXCR6 beta-arrestin recruitment | O00574 | CHO-K1 PathHunter CXCR6 beta-arrestin, luminescence | inhibition, % at 20 µM | actives 0.36% (n = 360,000) | AID 602244; in the data active means inhibition above about 34%, passing the limit was not always enough;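 further: antagonist mode with CXCL16 agonist at 10 nM final; 0% = 10 nM CXCL16 with DMSO and 100% = unstimulated wells without agonist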
CXCR6 confirm: confirmation of human CXCR6 receptor antagonists; actives 65% (n = 700); AID 602409; inhibition, % at 20 µM; shares compounds with CXCR6 inh; CHO-K1 CXCR6 PathHunter beta-arrestin, luminescence;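 active means mean inhibition over four retests above 40%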;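 further: receptor stimulated with 10 nM CXCL16 agonist; beta-galactosidase fragment complementation upon beta-arrestin recruitment to receptor; plate controls were CXCL16 plus DMSO for no effect and DMSO without CXCL16 for full effect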
An asterisk follows results filed as active; / = not tested or not shown. Hits are enriched below; roughly 1.5% of the tested compounds scored in any of these assays.

SMILES	EBI2 block	CCR6 antag	APJ antag	APJ ag	CXCR6 inh	CXCR6 confirm
CC(C)CN1C(=O)C(=O)N(CC(=O)NCCCc2ccccc2)C1=O	2	/	/	/	-7	/
CCN1C(=O)/C(=C\c2nc3ccccc3c(=O)n2CC)c2ccccc21	28	11	0	4	-6	/
Cc1ccc(S(=O)(=O)NCC(=O)OCC(=O)c2ccc(S(=O)(=O)N3CCCCC3)cc2)cc1C	15	72*	/	/	56*	33
C=CCSC1=N/C(=C\c2cc(OCC)c(OC(C)=O)c([N+](=O)[O-])c2)C(=O)S1	-7	53*	25	-7	46*	54*
CC(C)C[C@@H](CN1CCCC1CN1C(=S)NC[C@@H]1Cc1ccccc1)N1C[C@H](Cc2ccc(O)cc2)N(CCc2ccccc2)C1=S (stereo not given in full)	22	/	/	/	0	/
CCn1cnc2cc(NCc3ccc(OC)cc3)ccc21	1	-13	-5	-2	2	/
Cc1ccc(C(=O)c2cc([N+](=O)[O-])ccc2N2CCN(C)CC2)cc1	7	31	-6	-1	59*	10
O=C(Cc1ccc(NC(=O)C2CCCN(C(=O)C3CCCCC3)C2)cc1)Nc1cccc(C(=O)N2CCCC2)c1 (stereo not given)	-2	1	/	/	91*	19
O=S(=O)(c1ccc2nc(N3CCN(c4ccc(F)cc4)CC3)ccc2c1)N1CCCCC1	19	13	13	-7	5	/
O=C(Nc1ccc(Oc2ccccc2)cc1)c1csc([C@@H]2O[C@H](CO)[C@H](O)[C@H](O)[C@H]2O)n1	10	/	/	/	48*	52*
CN(CCc1ccccc1)C(C(=O)c1ccc2c(c1)OCO2)c1nnnn1-c1ccccc1NC(=O)OC(C)(C)C (stereo not given)	19	/	/	/	/	/
CCOC(=O)[C@]12CCCC=C1N(Cc1ccco1)C(=O)[C@H](CC(=O)NCc1cccc(C(F)(F)F)c1)C2	2	/	/	/	3	/
COCC1CCCCN1C(=O)c1ccc2oc(CCc3ccccc3)nc2c1 (stereo not given)	0	3	2	-4	37*	22
COc1ccc(-c2nc3ccc(C)cn3c2Cc2cccc(Cl)c2)cc1OC	32	/	/	/	25	/
O=C(NC(=S)Nc1ccc([N+](=O)[O-])cc1)c1ccco1	9	/	/	/	42*	40
CN(C)/C(=N\S(=O)(=O)c1ccc(Cl)cc1)c1ccc(F)cc1	11	5	11	-2	43*	-2
Cn1ccnc1Sc1cc(NCCCO)c([N+](=O)[O-])c2nonc12	-17	23	38	-3	40	/
C[C@@H]1CN([C@@H](C)CO)S(=O)(=O)c2ccc(C#CC(C)(C)O)cc2O[C@H]1CN(C)C(=O)C1CCCCC1	4	/	/	/	0	/
C=CCC(C(=O)OC)(C(=O)OC)c1ccc(C(F)(F)F)cc1[N+](=O)[O-]	-2	3	-14	-5	4	/
COc1ccccc1OCC(O)Cn1nc(C)cc1C (stereo not given)	-5	5	13	0	-6	/
O=C(C#Cc1cccc([N+](=O)[O-])c1)c1ccccc1	19	/	31	10	72*	71*
Cc1ccc(F)c(S(=O)(=O)NC(=O)C2(C)CCN2C(=O)CCC2CCCC2)c1 (stereo not given)	4	/	/	/	4	/
CCOC(=O)c1cc([N+](=O)[O-])cc([N+](=O)[O-])c1Sc1ncnc2nc[nH]c12	-44	/	/	/	45*	33
CCOc1ccc(NC(=O)Cn2sc3nc(C)cc(C)c3c2=O)cc1	16	29	-30	0	38*	35
O=C(NCc1cccnc1)/C(=C\c1ccc(-c2cccc(Cl)c2)o1)S(=O)(=O)c1ccccc1	42*	38	/	/	33*	41*
SMILES	EBI2 block	CCR6 antag	APJ antag	APJ ag	CXCR6 inh	CXCR6 confirm
c1ccc(-c2nc(NCc3ccco3)c3ccccc3n2)nc1	16	53*	35	-10	43*	32
FCCCOc1ccc(/C=N/OCc2c(Cl)cccc2Cl)cc1	35	-1	3	-1	-1	/
CC(C)n1cc2c(N)ncnc2n1	-4	2	/	/	-2	/
O=[N+]([O-])c1ccc(Sc2cccc3cccnc23)c([N+](=O)[O-])c1	33	56*	37	-4	53*	70*
Cc1c(CCOC(=O)c2ccc(Cl)cc2Cl)sc[n+]1CC(=O)c1ccc(Br)cc1	10	38	15	-7	0	/
CC(=NO)C1CCC2C3CCC4=CC(=NO)CCC4(C)C3C(O)CC12C (stereo not given)	5	57*	/	/	44*	57*
O=C1OCCN1C(=O)[C@H]1[C@H](c2ccc(Cl)cc2)C(c2ccc(F)cc2)=NN1c1ccc(Br)cc1	14	13	/	/	38*	-7
Cc1ccc(S(=O)(=O)N2CCN(C(=O)Cc3ccccc3)CC2)cc1C	21	11	-2	-3	-4	/
CC(C)[C@H](NC(=O)OC(C)(C)C)c1nnc(S(=O)(=O)Cc2c(F)cccc2Cl)o1	8	63*	27	5	63*	61*
CCOc1ccc(N(CC(=O)N/N=C/c2ccccn2)S(=O)(=O)c2ccc(Cl)cc2)cc1	5	19	-9	-10	40*	41*
COc1ccc(C(=O)NC(C(=O)NCc2ccccn2)C(C)C)cc1 (stereo not given)	-5	13	-7	-3	4	/
Cc1cccc(-c2cnc(C(O)c3ccc(Cl)cc3C)[nH]2)c1 (stereo not given)	-5	/	/	/	4	/
CC(=O)OCCNc1cc(Sc2nc3ccccc3[nH]2)c2nonc2c1[N+](=O)[O-]	59*	103*	/	/	96*	105*
COc1cccc(-c2csc(N3CCN(C(=O)Nc4ccc(F)cc4)CC3)n2)c1	7	17	1	0	-13	/
C=CCOc1ccc(C=NNc2ccc(S(=O)(=O)Nc3ccccc3C(=O)O)cc2[N+](=O)[O-])cc1OC	0	/	11	-2	50*	44*
O=[N+]([O-])c1cc(-c2ncccn2)c([N+](=O)[O-])s1	10	85*	6	-2	56*	73*
Cc1ccc(S(=O)(=O)ON2C(=O)c3ccccc3C2=O)c(C)c1	4	61*	/	/	67*	27
CC(C)CNc1ncnc2c1ncn2[C@H]1CN(Cc2ccc3c(c2)OCO3)C[C@@H](CO)O1	3	/	/	/	0	/
COc1cccc(CNC(=O)[C@@H]2CCCN2C(=O)[C@H]2CCCCN2C(=O)c2c(F)cccc2F)c1	-13	/	/	/	1	/
COc1cccc(C(=O)NC(=S)Nc2cccnc2)c1	-12	34	21	-5	23	/
COc1cc(C(=O)NCC(c2ccco2)N2CCc3ccccc3C2)cc(OC)c1OC (stereo not given)	2	9	-50	0	44*	54*
O=C1CC(c2ccco2)Cc2nc(N3CCc4ccccc4C3)ncc21 (stereo not given)	4	29	10	-3	44*	-2
COCc1cccc(-c2csc(C(C)(O)c3cccc(OC)c3)n2)c1 (stereo not given)	5	/	/	/	-5	/
O=c1ccc2ccccc2c2ccccc12	-40	/	/	/	31*	31

Assay outcomes deposited in PubChem BioAssay by Sanford-Burnham Center for Chemical Genomics.
